Test results reported in ChEMBL document CHEMBL2417552, “Screen of pseudopeptidic inhibitors of human sirtuins 1-3: two lead compounds with antiproliferative effects in cancer cells” (J Med Chem, 2013).
Activity calls are given as the source filed them. No cut-off for these calls is given here.

Assays:
[1] = test system: MCF7; assay: Growth inhibition of human MCF7 cells at >= 50 uM after 72 hrs by sulforhodamine B assay
[2] = biological target: T1, NAD-dependent protein deacetylase sirtuin-3, mitochondrial (Homo sapiens, UniProt Q9NTG7); assay: Inhibition of human recombinant His-tagged SIRT3 using KI179 as substrate preincubated for 5 mins followed by enzyme addition measured after 1 hr by fluorescence assay
T1 sequence (Q9NTG7 whole entry): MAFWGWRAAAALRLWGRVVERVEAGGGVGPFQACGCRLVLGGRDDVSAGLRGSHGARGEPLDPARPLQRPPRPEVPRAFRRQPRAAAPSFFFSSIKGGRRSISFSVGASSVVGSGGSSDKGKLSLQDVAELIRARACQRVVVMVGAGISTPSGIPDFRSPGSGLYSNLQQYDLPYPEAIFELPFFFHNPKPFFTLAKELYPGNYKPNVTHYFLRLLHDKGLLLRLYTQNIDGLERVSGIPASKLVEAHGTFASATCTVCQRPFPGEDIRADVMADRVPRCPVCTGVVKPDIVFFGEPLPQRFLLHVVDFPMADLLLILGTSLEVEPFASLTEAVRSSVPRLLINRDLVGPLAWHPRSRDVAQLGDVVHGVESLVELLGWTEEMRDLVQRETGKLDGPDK

[3] = test system: MCF7; assay: Effect on alpha-tubulin acetylation in human MCF7 cells at 50 uM after 6 to 18 hrs by Western blotting analysis; type: functional, cell-based
Method in brief: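 MCF-7 cells seeded 24 h ahead, treated for 6 or 18 h, then lysed in M-PER. Lysates run on SDS-PAGE, transferred to nitrocellulose and probed with mouse monoclonal anti-acetylated α-tubulin and anti-total α-tubulin. Detection with peroxidase anti-mouse secondary and ECL Plus.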

[4] = biological target: T2, NAD-dependent protein deacetylase sirtuin-3, mitochondrial (Homo sapiens) (UniProt Q9NTG7); conditions: at 50 µM
T2 sequence (whole entry): T1 sequence (Q9NTG7 whole entry)

[5] = biological target: T3, NAD-dependent protein deacetylase sirtuin-1 (Homo sapiens, UniProt Q96EB6); assay: Inhibition of human recombinant GST-tagged SIRT1 using KI177 as substrate preincubated for 5 mins followed by enzyme addition measured after 1 hr by fluorescence assay
T3 sequence (Q96EB6 whole entry): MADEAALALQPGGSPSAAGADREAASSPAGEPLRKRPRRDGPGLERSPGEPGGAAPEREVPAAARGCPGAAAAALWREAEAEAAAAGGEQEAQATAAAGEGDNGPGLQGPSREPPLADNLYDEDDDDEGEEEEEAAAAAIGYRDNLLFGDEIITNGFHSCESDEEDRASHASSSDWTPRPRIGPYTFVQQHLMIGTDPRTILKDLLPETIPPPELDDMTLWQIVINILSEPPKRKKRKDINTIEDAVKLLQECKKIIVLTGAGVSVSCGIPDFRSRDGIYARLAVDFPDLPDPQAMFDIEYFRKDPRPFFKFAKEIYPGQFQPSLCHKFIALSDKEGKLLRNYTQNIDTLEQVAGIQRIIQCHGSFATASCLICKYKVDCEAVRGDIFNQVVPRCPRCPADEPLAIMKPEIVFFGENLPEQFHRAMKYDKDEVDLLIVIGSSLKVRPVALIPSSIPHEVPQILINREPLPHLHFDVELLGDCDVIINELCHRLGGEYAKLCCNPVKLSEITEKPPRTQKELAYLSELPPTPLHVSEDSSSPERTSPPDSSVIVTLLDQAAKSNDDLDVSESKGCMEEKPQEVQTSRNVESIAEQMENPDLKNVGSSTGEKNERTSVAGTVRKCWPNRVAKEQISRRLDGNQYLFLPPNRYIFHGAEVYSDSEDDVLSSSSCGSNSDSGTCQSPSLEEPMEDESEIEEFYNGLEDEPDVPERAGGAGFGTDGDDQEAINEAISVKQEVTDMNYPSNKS
Method in brief: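 Fluor de Lys deacetylation assay. […] Mix preincubated 5 min at room temperature, started with enzyme, run 1 h at 37°C. Developer with 2 mM nicotinamide then added for 45 min at 37°C before fluorescence reading.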

[6] = biological target: T4, NAD-dependent protein deacetylase sirtuin-1 (Homo sapiens) (UniProt Q96EB6); assay: Inhibition of SIRT1 in etoposide-induced human SH-SY5Y cells assessed as increase in p53 acetylation at Lys382 at 20 uM after 5 hrs by Western blotting analysis; type: cell-based
T4 sequence (whole entry): T3 sequence (Q96EB6 whole entry)
Method in brief: (§1)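 ARPE-19 or SH-SY5Y cells seeded 24 h ahead, then given 20 μM compound and 100 μM etoposide together for 5 h before harvest. Acetylated p53 detected by Western blot. Mean ± SEM of 2 independent experiments.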

[7] = test system: A549; assay: Cell cycle arrest in human A549 cells assessed as accumulation at S phase at 100 uM after 18 hrs by propidium iodide staining-based FACS flow cytometric analysis (reference value: 17.8%); type: functional
[8] = test system: MCF7; assay: Cell cycle arrest in human MCF7 cells assessed as accumulation at S phase at 100 uM after 18 hrs by propidium iodide staining-based FACS flow cytometric analysis (reference value: 12.6%); type: functional
[9] = biological target: T4, NAD-dependent protein deacetylase sirtuin-1 (Homo sapiens); assay: Inhibition of SIRT1 in etoposide-induced human ARPE19 cells assessed as increase in p53 acetylation at Lys382 at 20 uM after 5 hrs by Western blotting analysis; type: cell-based
Method in brief: as §1

[10] = Cytotoxicity against human SH-SY5Y cells at 20 uM by LDH assay; type: cell-based
[11] = biological target: T5, NAD-dependent protein deacetylase sirtuin-2 (Homo sapiens) (UniProt Q8IXJ6); assay: Inhibition of human recombinant GST-tagged SIRT2 using KI179 as substrate at 50 uM preincubated for 5 mins followed by enzyme addition measured after 1 hr by fluorescence assay relative to control
T5 sequence (whole entry): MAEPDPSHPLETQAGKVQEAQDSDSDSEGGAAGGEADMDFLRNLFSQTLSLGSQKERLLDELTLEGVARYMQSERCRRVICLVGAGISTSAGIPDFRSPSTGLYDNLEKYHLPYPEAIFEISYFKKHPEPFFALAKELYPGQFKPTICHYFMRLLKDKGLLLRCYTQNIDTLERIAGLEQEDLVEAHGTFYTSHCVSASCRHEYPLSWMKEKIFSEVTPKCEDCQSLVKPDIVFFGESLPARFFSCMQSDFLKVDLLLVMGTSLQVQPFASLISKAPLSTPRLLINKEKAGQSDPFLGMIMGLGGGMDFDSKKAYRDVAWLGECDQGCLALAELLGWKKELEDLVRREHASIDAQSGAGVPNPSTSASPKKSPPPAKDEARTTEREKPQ
Method in brief: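 Recombinant GST-SIRT2, Fluor de Lys assay in SIRT assay buffer. Acetylated peptide KI179 at 0.7 Km (Km 198 µM) and NAD+ at 0.9 Km (reported Km 547 µM). Buffer, substrate, NAD+ and compound in DMSO preincubated 5 min at room temperature. Enzyme added to start; 1 h at 37 °C. Developer with 2 mM nicotinamide added; 45 min at 37 °C; fluorescence read. Mean ± SD, ≥3 experiments.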

[12] = test system: A549; assay: Cytotoxicity against human A549 cells assessed as cell death at 100 uM after 18 hrs by propidium iodide staining-based FACS flow cytometric analysis; type: functional
[13] = test system: A549; assay: Growth inhibition of human A549 cells at >= 50 uM after 48 hrs by sulforhodamine B assay; type: functional, cell-based

IC50 [2]: 8.35 µM | inhibition [4]: 82% | IC50 [5]: 0.89 µM | inhibition [6]: Active | inhibition [9]: Active | inhibition [11]: 97%
SMILES: COc1ccc(C(=O)CNC(=O)[C@H](CCCCNC(C)=S)NC(=O)OCc2ccccc2)cc1
growth inhibition (GI) [1]: Active | Activity [3]: inactive | Activity [7]: 7.7% | Activity [8]: 5.8% | Activity [10]: Non-toxic | Activity [12]: inactive | growth inhibition (GI) [13]: Active
